GASC-1 inh: inhibitors of human GASC-1 (JMJD2C) demethylase; Q9H3R0; GST-JMJD2C(1-420) H3K9me3 demethylation, DELFIA europium; inhibition, % at 2.35 µM; 0.069% of 330,000 active; AID 2099;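 active means more than half of a compound's replicate wells show inhibition beyond 50%, single wells judged on their own value; inconclusive means some, but no more than half, of replicates pass 50% inhibition; inactive means no replicate passes 50% inhibition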;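 further: signal counts dimethyl H3K9 product captured on neutravidin plate; 0% = median of DMSO wells and 100% = 0.3 times that DMSO median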
aDG glyco up: increases alpha dystroglycan glycosylation. Pro5-aDG cells, alpha-DG glycosylation AlphaScreen (IIH6); 0% Pro5, 100% B10-LARGE cell signal. activation, % at 10 µM. 0.22% of 360,000 active;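 active means activation of at least 8% versus controls, or a plate z-score of at least 8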;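 further: Pro5 are CHO cells carrying HIG-tagged alpha-DG that lacks glycosylation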
GC-B act: GC-B (human) receptor activation | P20594 | HEK293-GC-B cells, CNP EC30, cGMP TR-FRET; 0% at EC30 CNP, 100% saturating CNP | activation, % at 10 µM | 0.11% of 370,000 active;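 active means activation at 10 µM reaching about 35% in either raw or pattern-adjusted values, limit read from the data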
GRIN3A LBD mod: modulates the human NR3A ligand-binding domain; NR3A LBD differential scanning fluorimetry, Tm shift; 0% = protein alone, 100% = glycine-bound protein; Tm shift relative to glycine control, % at 25 µM; 2.5% of 340,000 active; AID 1259313;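 active means melting temperature shift of at least 10% of the positive control shift, at one fixed dose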
Hep lipid drop: modulators of hepatic lipid droplet formation. AML12 mouse hepatocytes, oleate lipid droplets, BODIPY imaging. inhibition, % at 6.5 µM. 0.4% of 240,000 active. AID 1656;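 active means lipid droplet intensity inhibited by at least 50%, with more than 500 cells counted; inconclusive means wells with under 300 cells, treated as cytotoxic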
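Material – mouse AML12 hepatocyte cell line, fixed after treatment · Compound dosing – one dose, 6.5 µM compound · Times – compound with oleate, overnight · Measured by – Image-based BODIPY and DAPI two-channel analysis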
NPR1 activator: GC-A (human) enzyme activation; 0.14% of 370,000 active; activation, % at 10 µM; HEK293 GC-A cells, cGMP TR-FRET, EC30 ANP; 0% at EC30 ANP, 100% saturating ANP; P16066; in the data active means activation above about 40%
Numbers without * were called inactive; ? = inconclusive; · = no result given. A selection: hits, their analogues and other compounds. The true share with any hit is near 3%.

SMILES	GASC-1 inh	aDG glyco up	GC-B act	GRIN3A LBD mod	Hep lipid drop	NPR1 activator
COC(=O)[C@]12C[C@H](CC(=O)NCc3cccs3)C(=O)N(Cc3ccco3)C1=C[C@H](C(C)(C)C)O[C@@H]2C	·	·	-22	·	·	-29
CCOc1ccc(C(=O)COC(=O)Cn2cnc3c2c(=O)n(C)c(=O)n3C)cc1	10	0	-2	-1	·	0
O=C(Nc1ccccc1)Nc1ccc2c(c1)CCC2	-6	1	6	11*	5	5
C=CCN1C(=O)[C@@H](CC(=O)N2CCOCC2)[C@]2(C(=O)OCC)CCCCC/C=C/12	·	·	7	·	·	4
Cc1ccc(S(=O)(=O)N2CCCC2c2cccc3[nH]cc(C)c23)cc1 (stereo unspecified)	·	·	-5	·	·	1
CN(C)C(=O)COc1ccc2c(-c3ccccc3)cc(=O)oc2c1	12	0	0	0	·	0
COc1cc(/C=C/c2noc(-c3ccccc3O)n2)ccc1OC(C)=O	15	1	-3	0	-15	-1
O=C(O)c1cccc(-c2ccc(/C=N/Nc3ccc([N+](=O)[O-])cc3)o2)c1	0	0	-8	12*	-23	6
Cc1cc(C(=O)NC2CC(C)(C)Cc3c2cnn3-c2cccc(F)c2)nn1C (stereo unspecified)	-14	0	-7	12*	-48	-1
C(=N\N1CCN(C2c3ccccc3-c3ccccc32)CC1)/c1ccncc1	-1	0	-5	-5	4	-10
COc1cccc(CNC(=O)COC(=O)CNC(=O)c2ccc(-c3ccccc3)cc2)c1	·	0	8	-14	·	47*
COC(=O)C1=C[C@@H]([C@@H](C)[C@H](OC)c2ccccc2Br)[C@@H]2OCCC[C@H]12	·	·	-13	·	·	0
Cc1cccc(NC(=O)COC(=O)c2ccccc2SCC(=O)N2CCCC2)c1	1	0	2	-3	3	-2
N#CCC(=O)Nc1ccc(C(=O)OC(C(=O)Nc2ccc([N+](=O)[O-])cc2Br)c2ccccc2)cc1 (stereo unspecified)	·	0	-2	12*	·	-9
COc1cc(NC(=O)C2CCCN(S(=O)(=O)c3ccc(Cl)s3)C2)cc(OC)c1 (stereo unspecified)	·	·	-8	·	·	-8
COc1ccc(-c2nc(NC(=O)CSc3nnc4ccccn34)ns2)cc1	14	·	45*	0	·	1
Cc1cccc(CS(=O)(=O)c2ncc(CO)n2C)c1	5	0	4	3	·	0
Cc1ccc2nc(-c3ccc(SCC(=O)Nc4nnc(C)s4)nc3)[nH]c2c1	3	0	9	24*	14	5
Cc1nc(NC(=O)CSc2ccc(-c3nc4ccccc4[nH]3)cn2)sc1C	-2	1	4	20*	12	8
N#Cc1ccc(/C=C\c2nccc3c2[nH]c2ccccc23)cc1	7	1	-5	12*	-4	11
COc1cccc(-c2nn(-c3ccc(C)cc3)cc2C(=O)N(C)CC(=O)Nc2cccc(F)c2)c1	-9	0	0	13*	·	-2
COc1ccc2ccccc2c1/C=N/NC(=O)c1cccc(Br)c1	4	0	-8	4	22	-4
C[C@H](CCCCC1(C)OCCO1)CCC(=O)N(c1ccccc1)c1ccccc1	·	·	-7	·	·	-9
Cc1ccc(S(=O)(=O)N/N=C/c2cc([N+](=O)[O-])ccc2O)cc1[N+](=O)[O-]	6	0	3	21*	·	-2
O=C(Nc1ccccc1Cl)N1CCN(c2ccc3nnc(-c4ccccc4)n3n2)CC1	-1	0	·	-11	·	·

Screens (PubChem BioAssay)
